Measurements reported in ChEMBL document CHEMBL3877264, “Quinolidene-rhodanine conjugates: Facile synthesis and biological evaluation” (Eur J Med Chem, 2017).
In brackets after ≈: the same amount, converted by molar mass.

Key:
[1] = Antifungal activity against Fusarium oxysporum NCIM 1332 by standard agar method; assay type: functional
Outline: (§1)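 MICs determined by standard agar method; DMSO as solvent control.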

Bacillus subtilis [2] = test: Growth inhibition of Bacillus subtilis NCIM 2079 at 30 ug/ml measured after 12 hrs relative to control; assay type: functional; conditions: NCIM 2079, 12 h, read-out: GI
Outline: (§2)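 Bacteria grown in LB at 37 °C and 180 rpm to OD 1. Compounds added to wells, then 0.1% inoculum of 1 OD culture (620 nm). Growth read as OD at 620 nm after 8 h for gram-negative and after 12 h for gram-positive strains.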

Bacillus subtilis [3] = test: Growth inhibition of Bacillus subtilis NCIM 2079 at 3 ug/ml measured after 12 hrs relative to control; assay type: functional; conditions: NCIM 2079, 12 h, read-out: GI; outline: as §2
Escherichia coli [4] = test: Growth inhibition of Escherichia coli NCIM 2688 at 3 ug/ml measured after 8 hrs relative to control; assay type: functional; conditions: NCIM 2688, 8 h, read-out: GI; outline: as §2
Pseudomonas fluorescens = test: Growth inhibition of Pseudomonas fluorescens NCIM 2036 at 3 ug/ml measured after 8 hrs relative to control; assay type: functional; conditions: NCIM 2036, 8 h, read-out: GI; outline: as §2
Escherichia coli [5] = test: Antibacterial activity against Escherichia coli NCIM 2688 measured after 8 hrs; assay type: functional; conditions: NCIM 2688, 8 h; outline: as §2
Staphylococcus aureus = test: Antibacterial activity against of Staphylococcus aureus NCIM 2010 measured after 12 hrs; assay type: functional; conditions: NCIM 2010, 12 h; outline: as §2
Bacillus subtilis [6] = test: Antibacterial activity against Bacillus subtilis NCIM 2079 measured after 12 hrs; assay type: functional; conditions: NCIM 2079, 12 h; outline: as §2
[7] = tested on: Mycobacterium tuberculosis; test: Growth inhibition of Mycobacterium tuberculosis H37Ra ATCC 25177 at active stage at 100 ug/ml measured after 8 days by XTT dye based two fold dilution method relative to control; assay type: functional; conditions: H37Ra ATCC 25177, 192 h, read-out: GI
Outline: (§3)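 MTB H37Ra was grown in Dubos medium, then exposed in Mycobacterium pheli minimal medium (pH 6.6) to compounds dissolved in DMSO. The assay ended on day 8 (active) or day 12 (dormant). Viable cells were measured by XTT reduction menadione assay at 470 nm, blank-corrected, relative to vehicle control. Triplicates were expressed as mean ± SD. MIC came from dose-response curves.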

[8] = tested on: Mycobacterium tuberculosis; test: Growth inhibition of Mycobacterium tuberculosis H37Ra ATCC 25177 at active stage at 6.25 ug/ml measured after 8 days by XTT dye based two fold dilution method relative to control; assay type: functional; conditions: H37Ra ATCC 25177, 192 h, read-out: GI; outline: as §3
[9] = tested on: Mycobacterium tuberculosis; test: Growth inhibition of Mycobacterium tuberculosis H37Ra ATCC 25177 at active stage at 1.56 ug/ml measured after 8 days by XTT dye based two fold dilution method relative to control; assay type: functional; conditions: H37Ra ATCC 25177, 192 h, read-out: GI; outline: as §3
[10] = tested on: Mycobacterium tuberculosis; test: Growth inhibition of Mycobacterium tuberculosis H37Ra ATCC 25177 at dormant stage at 100 ug/ml measured after 12 days by XTT dye based two fold dilution method relative to control; assay type: functional; conditions: H37Ra ATCC 25177, 288 h, read-out: GI; outline: as §3
[11] = tested on: Mycobacterium tuberculosis; test: Growth inhibition of Mycobacterium tuberculosis H37Ra ATCC 25177 at dormant stage at 50 ug/ml measured after 12 days by XTT dye based two fold dilution method relative to control; assay type: functional; conditions: H37Ra ATCC 25177, 288 h, read-out: GI; outline: as §3
[12] = tested on: Mycobacterium tuberculosis; test: Growth inhibition of Mycobacterium bovis BCG ATCC 35743 at dormant stage at 100 ug/ml measured after 12 days by nitrate reductase dye based two fold dilution method relative to control; assay type: functional; conditions: BCG str. ATCC 35743, 288 h, read-out: GI
Outline: (§4)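 M. bovis BCG was grown in Dubos medium and assayed in Mycobacterium pheli minimal medium (pH 6.6), with compounds from DMSO stocks. Incubation lasted 8 days for active and 12 days for dormant cultures. Viability was read by nitrate reductase at 540 nm against cell-free blanks, with vehicle set as 100% growth. Primary screen was at 30, 10 and 3 µg/ml, in triplicate, mean ± SD. MIC was taken from dose-response curves.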

[13] = tested on: Mycobacterium tuberculosis; test: Growth inhibition of Mycobacterium bovis BCG ATCC 35743 at dormant stage at 50 ug/ml measured after 12 days by nitrate reductase dye based two fold dilution method relative to control; assay type: functional; conditions: BCG str. ATCC 35743, 288 h, read-out: GI; outline: as §4
[14] = tested on: Mycobacterium tuberculosis; test: Growth inhibition of Mycobacterium bovis BCG ATCC 35743 at dormant stage at 25 ug/ml measured after 12 days by nitrate reductase dye based two fold dilution method relative to control; assay type: functional; conditions: BCG str. ATCC 35743, 288 h, read-out: GI; outline: as §4
[15] = tested on: Mycobacterium tuberculosis; test: Growth inhibition of Mycobacterium bovis BCG ATCC 35743 at dormant stage at 6.25 ug/ml measured after 12 days by nitrate reductase dye based two fold dilution method relative to control; assay type: functional; conditions: BCG str. ATCC 35743, 288 h, read-out: GI; outline: as §4
[16] = tested on: Mycobacterium tuberculosis; test: Growth inhibition of Mycobacterium bovis BCG ATCC 35743 at dormant stage at 30 ug/ml measured after 12 days by nitrate reductase dye based two fold dilution method relative to control; assay type: functional; conditions: BCG str. ATCC 35743, 288 h, read-out: GI; outline: as §4
[17] = tested on: Mycobacterium tuberculosis; test: Growth inhibition of Mycobacterium tuberculosis H37Ra ATCC 25177 at dormant stage measured after 12 days by XTT dye based two fold dilution method; assay type: functional; conditions: H37Ra ATCC 25177, 288 h; outline: as §3
[18] = tested on: Mycobacterium tuberculosis; test: Growth inhibition of Mycobacterium tuberculosis H37Ra ATCC 25177 at active stage measured after 8 days by XTT dye based two fold dilution method; assay type: functional; conditions: H37Ra ATCC 25177, 192 h; outline: as §3
Candida albicans = test: Antifungal activity against Candida albicans NCIM 3471 by standard agar method; assay type: functional; outline: as §1
[19] = Cytotoxicity against primary HUVEC measured after 48 hrs by MTT assay; assay type: toxicity, cell-based; conditions: human
[20] = Cytotoxicity against human THP1 cells measured after 48 hrs by MTT assay; assay type: toxicity, cell-based, THP-1
Outline: (§5)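 MTT assay with 48 h compound exposure. THP-1 macrophages made by 24 h PMA treatment. Each concentration tested in triplicate in one experiment. % cytotoxicity = (control−test)/(control−blank)×100, with control = cells + DMSO and blank = medium without cells. IC50 from % survival versus concentration plots.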

[21] = Cytotoxicity against human THP1 cells assessed as growth inhibition at 100 ug/ml measured after 48 hrs by MTT assay relative to control; assay type: toxicity, cell-based, THP-1; conditions: read-out: GI; outline: as §5
[22] = Cytotoxicity against […]-differentiated human THP1 cells assessed as growth inhibition at 100 ug/ml measured after 48 hrs by MTT assay relative to control; assay type: toxicity, cell-based, THP-1; conditions: read-out: GI; outline: as §5
[23] = Cytotoxicity against human PANC1 cells assessed as growth inhibition at 100 ug/ml measured after 48 hrs by MTT assay relative to control; assay type: toxicity, cell-based, PANC-1; conditions: read-out: GI
[24] = Cytotoxicity against human PANC1 cells measured after 48 hrs by MTT assay; assay type: toxicity, cell-based, PANC-1
[25] = Selectivity index, ratio of GI50 for HUVEC to MIC for Mycobacterium tuberculosis H37Ra ATCC 25177 at dormant stage
[26] = Selectivity index, ratio of GI50 for […]-differentiated human THP1 cells to MIC for Mycobacterium tuberculosis H37Ra ATCC 25177 at dormant stage; assay type: toxicity, cell-based, THP-1; conditions: read-out: Selectivity Index
Outline: (§6)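 SI is the cell-line GI50 divided by the dormant-stage mycobacterial MIC. […] THP-1 macrophages were PMA-differentiated for 24 h.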

[27] = Selectivity index, ratio of GI50 for human A549 cells to MIC for Mycobacterium tuberculosis H37Ra ATCC 25177 at dormant stage; assay type: toxicity, cell-based; conditions: read-out: Selectivity Index; outline: as §6
[28] = Selectivity index, ratio of GI50 for human PANC1 cells to MIC for Mycobacterium tuberculosis H37Ra ATCC 25177 at dormant stage; assay type: toxicity, cell-based, PANC-1; conditions: read-out: Selectivity Index; outline: as §6

SMILES	MIC [1] [µg/mL]	inhibition of growth at 30 µg/mL (Bacillus subtilis [2]) [%]	inhibition of growth at 3 µg/mL (Bacillus subtilis [3]) [%]	inhibition of growth at 3 µg/mL (Escherichia coli [4]) [%]	inhibition of growth at 3 µg/mL (Pseudomonas fluorescens) [%]	MIC (Escherichia coli [5]) [µg/mL]	MIC (Staphylococcus aureus) [µg/mL]	MIC (Bacillus subtilis [6]) [µg/mL]	inhibition of growth at 100 µg/mL [7] [%]	inhibition of growth at 6.25 µg/mL [8] [%]	inhibition of growth at 1.56 µg/mL [9] [%]	inhibition of growth at 100 µg/mL [10] [%]	inhibition of growth at 50 µg/mL [11] [%]	inhibition of growth at 100 µg/mL [12] [%]	inhibition of growth at 50 µg/mL [13] [%]	inhibition of growth at 25 µg/mL [14] [%]	inhibition of growth at 6.25 µg/mL [15] [%]	inhibition of growth at 30 µg/mL [16] [%]	IC50 [17] [µg/mL]	IC90 [17] [µg/mL]	other results
COc1ccc2nc(Cl)c(/C=C3\SC(=S)NC3=O)cc2c1	125 (≈ 371 µM)	21.2	1.79	3.11	76.2	> 30	7.86 (≈ 23.3 µM)	> 30	90.3	55.2	23.1	91.6	90.5	97.7	99	81.6	89.9	-6.75	3.3 (≈ 9.8 µM)	4.7 (≈ 14 µM)	IC50 [18]: 6.9 µg/mL (≈ 20.5 µM); IC90 [18]: 14.3 µg/mL (≈ 42.5 µM); MIC (Candida albicans): 150 µg/mL (≈ 445 µM); GI50 at 48 h [19]: > 100 µg/mL; GI50 at 48 h [20]: > 100 µg/mL; inhibition at 48 h, 100 ug/ml [21]: 26.3%; inhibition at 48 h, 100 ug/ml [22]: 30.2%; inhibition at 48 h, 100 ug/ml [23]: 24.9%; GI50 at 48 h [24]: > 100 µg/mL; Selectivity Index [25]: 20.8; selectivity ratio [26]: 20.8; selectivity ratio [27]: 20.8; selectivity ratio [28]: 20.8
O=C1NC(=S)S/C1=C\c1cc2cc(Cl)ccc2nc1Cl	100 (≈ 293 µM)	101	62.8	106	95.6	2.44 (≈ 7.15 µM)	2.55 (≈ 7.47 µM)	9.33 (≈ 27.3 µM)	92.7	102	23.3	85.4	86.4	98.7	101	100	101	99.2	2.2 (≈ 6.45 µM)	6.3 (≈ 18.5 µM)	IC50 [18]: 1.9 µg/mL (≈ 5.57 µM); IC90 [18]: 3.8 µg/mL (≈ 11.1 µM); MIC (Candida albicans): 100 µg/mL (≈ 293 µM); GI50 at 48 h [19]: > 100 µg/mL; GI50 at 48 h [20]: > 100 µg/mL; inhibition at 48 h, 100 ug/ml [21]: 28.7%; inhibition at 48 h, 100 ug/ml [22]: 29.1%; inhibition at 48 h, 100 ug/ml [23]: 25.2%; GI50 at 48 h [24]: > 100 µg/mL; Selectivity Index [25]: 15.6; selectivity ratio [26]: 15.6; selectivity ratio [27]: 15.6; selectivity ratio [28]: 15.6
